# The entries come from a sample that favours hits as a whole.
# Hsp70 activator = switches on Hsp70 transcription | HeLa Hsp70 promoter luciferase reporter, luminescence; scaled: vehicle 0, proteasome-inhibitor control 100% | activation, % at 10 µM | 0.04% of 200,000 active | AID 1203;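 active = activation above the mean across all tested compounds plus 3 SD, cutoff set per campaign, cut at about 5.5% in these data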
# HSF1 inhib = HSF1 inhibition. NIH3T3-HGL HSE-luciferase, MG132-induced, luminescence 8 h; active compounds read low. activity change, negative = inhibition, % at 7.5 µM (by protocol). 0.77% of 300,000 active. AID 2098;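 active = more than half of replicate wells show activity change below -50%, luminescence cut by over half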;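 note: luciferase reports HSF-1 transcriptional activity via heat shock element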
# Lmaj promast = Leishmania major promastigote growth inhibition. 9% of 200,000 active. Leishmania major promastigotes, resazurin fluorescence viability. inhibition, % at 10 µM; in the data active = inhibition above about 50%;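 note: promastigotes grown with compound for 44 hours at 28 °C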
# T cruzi inh = T. cruzi replication inhibition | AID 1885 | T. cruzi beta-gal in NIH3T3, luminescence, 90 h | 1.4% of 300,000 active | inhibition, % (test concentration not listed);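 active = mean inhibition across valid replicates above about 55%, limit read from the data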;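 note: signal also drops with host cell toxicity which is not excluded here; higher percent means less beta-gal luminescence so fewer parasites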
#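 Assay system: NIH/3T3 host cells with β-galactosidase reporter T. cruzi; input: 5,000 host fibroblasts per well; compound: single 50 nL compound addition per well in DMSO; timing: ≥90 h infection period, 3 h prior cell attachment; measured by: GalScreen β-gal luminescence, detergent lysis, 60 min; evaluation: percent inhibition of parasite-derived β-gal signal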
# HSF1 activator = increases HSF-1 driven luciferase reporter signal; NIH3T3-HGL HSF-1 luciferase reporter, MG132, 8 h; 100% = twice DMSO control signal; activation, % at 9 µM; 1.7% of 300,000 active;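 active = mean replicate activation of at least 50% with a set share of replicates each reaching 50%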
# Numbers stand for hits; n = inactive; x = no result shown.
SMILES,Hsp70 activator,HSF1 inhib,Lmaj promast,T cruzi inh,HSF1 activator
Cc1nc(SC(C)C(=O)NCC2CCCO2)c2cc(-c3ccccc3)sc2n1 (stereo not given),x,n,x,n,70.6
O=C(CC12CC3CC(CC(C3)C1)C2)Nc1ccccc1N1CCOCC1,n,n,n,n,n
Cc1ccc(S(=O)(=O)N2CCN(CC3CC4C=CC3C4)CC2)cc1 (stereo not given),x,n,x,n,n
CCOc1ccc(/C=N/OC(C)C(=O)NCc2ccc3c(c2)OCO3)cc1 (stereo not given),n,n,n,n,n
Cc1ccc(NC(=O)c2cccc(OC(F)F)c2)c(OC(F)F)c1,n,n,n,n,n
CC(C)Oc1ccc(C(=O)CCN2CCCCC2)cc1,n,n,90.0,n,n
O=C1CSC(c2cn(-c3ccccc3)nc2-c2cc3ccccc3o2)N1Cc1ccccc1 (stereo not given),n,n,79,n,n
O=C(N/N=C/c1ccc(OC(F)F)cc1)c1ccc(CSc2nc3ccccc3[nH]2)cc1,n,n,n,n,n
NNc1ccc(Cl)nn1,x,n,x,n,n
O=C1C(c2cc(=O)c3ccccc3[nH]2)=C(O)c2ccccc21,n,n,n,n,65
NNC(=O)c1sc2cc(C(F)(F)F)cnc2c1-c1cccs1,n,n,n,n,n
Cc1ccc(NC(=O)c2ccc(NCCCN3CCOCC3)c([N+](=O)[O-])c2)cc1Cl,n,n,99,n,n
CS(=O)(=O)NCCNc1ccc(C(F)(F)F)cc1[N+](=O)[O-],n,x,n,x,x
CCOC(=O)N1CCN(CC(O)COCc2ccc(Cl)cc2)CC1 (stereo not given),n,x,93,x,x
O=C(O)c1ccc(N/N=C/C=C/c2ccc([N+](=O)[O-])o2)cc1,x,n,x,n,n
CC1=NN(c2ccccc2)C(=O)/C1=C/c1cc2cc(C)ccc2nc1N1CCCCC1,n,n,90,n,n
CC1CCCN(c2nc3ccccc3nc2C(C#N)C(=O)OC2CCCCC2)C1 (stereo not given),n,x,60.7,x,x
CN(Cc1ccccc1)C(=O)C1CCCN(Cc2cccc(Cl)c2)C1 (stereo not given),n,n,n,59.6,n
CC1CCCN(S(=O)(=O)c2ccc(NC(=O)CNC3CCCC3)cc2)C1 (stereo not given),x,n,x,n,n
C/C(=N\NC(=O)c1ccc(F)cc1)c1ccccn1,x,n,x,n,n
O=C(Nc1ccc(Br)cc1)c1ccccc1Br,x,n,x,n,53
COCCNCc1ccc(Cl)cc1Cl,n,n,n,n,n
O=C(N/N=C1/SCC(=O)N1Cc1ccco1)c1ccccc1F,n,n,n,n,n
CC(C)(C)c1ccc(C(=O)NNc2ncccc2-n2cccc2)cc1,x,n,x,n,n
Cc1ccc(Cn2ncc3c(N4CCN(C5CCCC5)CC4)ncnc32)cc1,n,n,55.4,n,n
SMILES,Hsp70 activator,HSF1 inhib,Lmaj promast,T cruzi inh,HSF1 activator
Cc1ccc(C(=O)NC(NCc2ccco2)C(Cl)(Cl)Cl)cc1 (stereo not given),n,n,59.6,n,n
COc1ccc(-c2csc(/C(C#N)=C\c3ccc(O)c([N+](=O)[O-])c3)n2)cc1OC,x,n,x,n,n
CC1(C)CC(O)(CNCc2ccc3c(c2)OCO3)CCO1 (stereo not given),n,n,75.3,n,n
O=C1C(=O)c2ccccc2C([O-])=C1[n+]1ccccc1,x,n,x,n,n
COc1cc(OC)cc(-c2cc3nc(C)c(CCC(=O)NC(C)CCc4ccco4)c(C)n3n2)c1 (stereo not given),n,n,100,65,n
CC1(C)CC(=O)C2=C(C1)c1c(ccc3ccccc13)NC2c1ccco1 (stereo not given),n,n,n,n,92.5
O=c1nc2sc3ccccc3n2c(=O)n1-c1ccc(Cl)cc1,n,n,n,n,n
O=c1c2ccccc2ncn1CCOCCOc1ccc([N+](=O)[O-])cc1,n,n,n,n,n
CCc1cccc2c(C(=O)COC(=O)c3ccc([N+](=O)[O-])s3)c[nH]c12,n,-68.8,100.4,64.4,n
COc1ccc(N2CCN(C(=O)c3ccc(CS(=O)(=O)c4ccc(OC)cc4)o3)CC2)cc1,n,n,81,n,n
Cc1ccccc1N=C1NC(=O)CS1,n,n,n,n,n
COc1cc2c(cc1OC)CN(c1nc(CN3CCCCC3)nc3sc4c(c13)CCCC4)CC2,n,n,99,n,n
CC(c1ccco1)N(C(=O)c1ccccc1NS(=O)(=O)c1cc([N+](=O)[O-])ccc1Cl)c1ccccn1 (stereo not given),n,n,51.1,n,n
COc1ccc(NC(=S)Nc2cccc([N+](=O)[O-])c2)cc1,n,n,87.4,n,n
Cc1ccc(/C=C(/C#N)c2nc(CCN3C(=O)c4ccccc4C3=O)cs2)cc1,n,-53,n,n,n
COC(=O)c1ccc(C)c(NS(=O)(=O)c2ccc(OC)c(OC)c2)c1,n,n,100.0,n,n
COc1ccc(/C=C/C(=O)N2CCN(c3ccccn3)CC2)cc1OC,x,n,x,n,n
Cn1c(COc2ccccc2)nnc1SCC(=O)NC1CCCC1,x,n,x,n,n
Cn1cc(C(=O)N/N=C/c2ccc3c(c2)OCO3)c2ccccc21,x,n,x,n,n
CSc1ccccc1NS(=O)(=O)c1cccc2nonc12,x,n,x,n,n
CC(CCc1ccccc1)NC(=O)c1ccc(NC(=O)c2cccc(Br)c2)cc1 (stereo not given),n,n,n,70.4,n
Cc1cccc(OCc2n[nH]c(=S)n2Cc2ccccc2)c1,n,n,n,n,n
O=C(N/N=C/c1ccc(Br)cc1)c1ccccc1-n1cccc1,n,n,65,n,n
Cc1sc(NC(=O)c2ccco2)c(C(c2cccnc2)N2CCN(c3ccc(F)cc3)CC2)c1C (stereo not given),n,n,80,57,n
Cc1ccc2cc(CCNC(=O)c3cccs3)c(=O)[nH]c2c1,n,x,n,x,x
SMILES,Hsp70 activator,HSF1 inhib,Lmaj promast,T cruzi inh,HSF1 activator
CCN(CCCc1ccccc1)CCCc1ccccc1,n,n,95,n,n
CCOC(=O)CC1(NC(=O)C2CCC(=O)N(CCc3ccccc3)C2)CCCCC1 (stereo not given),x,n,x,n,n
Cc1ccc(N2CC(C(=O)Nc3ccc(S(=O)(=O)Nc4ncccn4)cc3)CC2=O)cc1C (stereo not given),x,n,x,n,n
CCOC(=O)c1ccc(NC(=S)N2CCN(CCN=CC3=C(O)CC(c4ccccc4)CC3=O)CC2)cc1 (stereo not given),x,n,x,n,n
O=C(c1ccccc1F)N1CCN(c2ncccn2)CC1,n,n,n,n,n
O=c1c2ccccc2[nH]c(=S)n1CCCN1CCOCC1,n,n,n,n,n
Cc1csc(NC(=O)c2cc([N+](=O)[O-])cc([N+](=O)[O-])c2)n1,n,n,94,n,n
COc1ccc2ccccc2c1CN(C)Cc1ccccc1,x,n,x,n,n
Cc1cc(NC(C)c2ccccc2)n2ncc(-c3ccccc3)c2n1 (stereo not given),x,n,x,n,n
O=C(NCc1ccccc1)c1c(Cl)nc(Cl)c(Cl)c1Cl,x,n,x,n,65
Cc1cc(C)cc(NC(=O)CSc2nnc(-c3ccncc3)o2)c1,x,n,x,n,n

# Screening results as filed in PubChem.
